What all share (format): functional, cell-based
One assay relates to MCF7. Kind of assay: Cytotoxicity against human MCF7 cells assessed as growth inhibition after 24 hrs by MTT assay. The following applies: MCF7, 24 h. A digest of the protocol: (§1)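 Exponentially growing cells (A549 lung CCL-185, DU145 prostate HTB-81, HeLa cervical CCL-2, MCF7 breast HTB-22) exposed to a range of compound concentrations for 24 h; viability read by MTT. 5-Fluorouracil served as positive control. IC50 taken as concentration giving 50% drop in cell number versus untreated control cultures.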
For orientation: Tetrazolium assays rely on reduction of a dye to a coloured formazan, in cell work by metabolically active cells.

In another assay the test system is A549. Kind of assay: Cytotoxicity against human A549 cells assessed as growth inhibition after 24 hrs by MTT assay. Particulars: A549, 24 h. In a few lines: as §1
A further assay relates to DU-145. As to the kind of experiment: Cytotoxicity against human DU145 cells assessed as growth inhibition after 24 hrs by MTT assay. The following applies: DU-145, 24 h. A digest of the protocol: as §1
The subject of a further assay is HeLa. Kind of assay: Cytotoxicity against human HeLa cells assessed as growth inhibition after 24 hrs by MTT assay. In a few lines:
as §1

Each structure is given as a SMILES string. pIC50: −log10 of the molar value.

Take `O=C(O)C1=Cc2ccccc2OC1(OCc1cc(-c2ccc3ccccc3c2)no1)C(F)(F)F` (stereo unspecified): the pIC50 was less than 3.82 in the assay on MCF7, less than 3.82 in the assay with A549, 3.85 in the assay with DU-145 and less than 3.82 in the assay with HeLa.
Consider `CCOC(=O)C1=Cc2ccccc2OC1(OCc1cn(-c2ccc(C)cc2)nn1)C(F)(F)F` (stereo unspecified), for which the negative-log IC50 (pIC50) in the assay with MCF7 is 4.57; with A549, 4.71; in the assay with DU-145, 4.52; with HeLa, 4.60.
On the same counts, the results for `CCOC(=O)C1=Cc2ccccc2OC1(OCc1cn(-c2ccc([N+](=O)[O-])cc2)nn1)C(F)(F)F` (stereo unspecified) are less than 3.82, less than 3.82, less than 3.82 and less than 3.82.
For the compound `CCOC(=O)C1=Cc2ccccc2OC1(OCc1cn(-c2ccccc2)nn1)C(F)(F)F` (stereo unspecified), the pIC50 in the assay on MCF7, in the assay with A549, with DU-145 and in the assay on HeLa was less than 3.82 in each case.
In the case of `CCOC(=O)C1=Cc2ccccc2OC1(OCc1cn(-c2ccc(F)c(Cl)c2)nn1)C(F)(F)F` (stereo unspecified), the pIC50 with MCF7 was 4.60; with A549, 4.58; in the assay with DU-145, 4.67; in the assay with HeLa it was 4.64.
On the same counts, the results for `CCOC(=O)C1=Cc2ccccc2OC1(OCc1cn(-c2cccc(C(F)(F)F)c2)nn1)C(F)(F)F` (stereo unspecified) are less than 3.82, less than 3.82, less than 3.82 and less than 3.82.
On the same counts, the results for `CCOC(=O)C1=Cc2ccccc2OC1(OCc1cn(-c2ccc(F)cc2)nn1)C(F)(F)F` (stereo unspecified) are 5.04, 5.14, 5.05 and 5.08.
On the same counts, the results for `CCOC(=O)C1=Cc2ccccc2OC1(OCc1cn(-c2ccc(F)c([N+](=O)[O-])c2)nn1)C(F)(F)F` (stereo unspecified) are 4.79, 4.92, 4.88 and 4.81.
Regarding `CCOC(=O)C1=Cc2ccccc2OC1(OCc1cn(-c2cccc(OC)c2)nn1)C(F)(F)F` (stereo unspecified), the pIC50 with MCF7, with A549, with DU-145 and in the assay on HeLa was less than 3.82 each time.
`CCCCCCCCn1cc(COC2(C(F)(F)F)Oc3ccccc3C=C2C(=O)OCC)nn1` (stereo unspecified): the pIC50 in the assay with MCF7, in the assay with A549, in the assay on DU-145 and in the assay with HeLa was less than 3.82 in each case.
As to `CCOC(=O)C1=Cc2ccccc2OC1(OCc1cn(CC(=O)Nc2ccc(C)cc2)nn1)C(F)(F)F` (stereo unspecified), the pIC50 with MCF7 is less than 3.82; in the assay with A549 it was 4.27; with DU-145 it was less than 3.82; with HeLa, 4.17.
As to `CCOC(=O)C1=Cc2ccccc2OC1(OCc1cn(CC(=O)Nc2ccc(OC)cc2)nn1)C(F)(F)F` (stereo unspecified), the pIC50 in the assay on MCF7 is 4.55; in the assay with A549 it was 4.53; in the assay with DU-145, 4.49; with HeLa it was 4.50.
On the same counts, the results for `CCOC(=O)C1=Cc2ccccc2OC1(OCc1cn(CC(=O)Nc2cccc(Cl)c2)nn1)C(F)(F)F` (stereo unspecified) are 4.94, 4.89, 5.00 and 4.91.
For `CCOC(=O)C1=Cc2ccccc2OC1(OCc1cn(CC(=O)Nc2cccc(F)c2)nn1)C(F)(F)F` (stereo unspecified), the pIC50 with MCF7, in the assay on A549, in the assay on DU-145 and with HeLa was less than 3.82 throughout.
In the case of `CCOC(=O)C1=Cc2ccccc2OC1(OCc1cn(CC(=O)Nc2ccccc2F)nn1)C(F)(F)F` (stereo unspecified), the pIC50 in the assay with MCF7 was 4.38; with A549 it was 4.30; with DU-145 it was 4.47; with HeLa, 4.30.
On to `CCOC(=O)C1=Cc2ccccc2OC1(OCc1cn(CC(=O)Nc2ccccc2Br)nn1)C(F)(F)F` (stereo unspecified), for which the pIC50 with MCF7, in the assay on A549, with DU-145 and in the assay with HeLa was less than 3.82 in each case.
Consider `CCOC(=O)C1=Cc2ccccc2OC1(OCc1cn(CC(=O)Nc2ccc(I)cc2Cl)nn1)C(F)(F)F` (stereo unspecified), for which the pIC50 was 4.55 with MCF7, 4.65 in the assay with A549, 4.61 in the assay with DU-145 and 4.58 in the assay with HeLa.
On the same counts, the results for `CCOC(=O)C1=Cc2ccccc2OC1(OCc1cn(CC(=O)NC2CCCCC2)nn1)C(F)(F)F` (stereo unspecified) are 4.92, 5.00, 4.99 and 4.94.
As to `CCOC(=O)C1=Cc2ccccc2OC1(OCc1cc(-c2ccc(F)cc2)no1)C(F)(F)F` (stereo unspecified), the pIC50 is 4.32 in the assay with MCF7, 4.45 with A549, 4.27 in the assay on DU-145 and 4.37 in the assay on HeLa.
As to `CCOC(=O)C1=Cc2ccccc2OC1(OCc1cc(-c2cccc(C(F)(F)F)c2)no1)C(F)(F)F` (stereo unspecified), the pIC50 with MCF7 was 4.66; with A549, 4.31; in the assay on DU-145 it was 4.24; in the assay on HeLa, 4.67.
On the same counts, the results for `CCOC(=O)C1=Cc2ccccc2OC1(OCc1cc(-c2ccc3ccccc3c2)no1)C(F)(F)F` (stereo unspecified) are 4.18, less than 3.82, 4.14 and less than 3.82.
On the same counts, the results for `CCOC(=O)C1=Cc2ccccc2OC1(OCc1cc(-c2ccc(C)cc2)no1)C(F)(F)F` (stereo unspecified) are less than 3.82, less than 3.82, less than 3.82 and less than 3.82.
On the same counts, the results for `CCOC(=O)C1=Cc2ccccc2OC1(OCc1cc(-c2ccc([N+](=O)[O-])cc2)no1)C(F)(F)F` (stereo unspecified) are less than 3.82, less than 3.82, less than 3.82 and less than 3.82.
For the compound `CCOC(=O)C1=Cc2ccccc2OC1(OCc1cc(-c2ccc(F)cc2F)no1)C(F)(F)F` (stereo unspecified), the pIC50 in the assay on MCF7, in the assay with A549, in the assay with DU-145 and in the assay on HeLa was less than 3.82 throughout.
As to `CCOC(=O)C1=Cc2ccccc2OC1(OCc1cc(-c2ccc(OC)cc2)no1)C(F)(F)F` (stereo unspecified), the pIC50 with MCF7, with A549, in the assay with DU-145 and in the assay on HeLa was less than 3.82 in each case.
`CCOC(=O)C1=Cc2ccccc2OC1(OCc1cc(-c2ccc(Br)cc2)no1)C(F)(F)F` (stereo unspecified): the pIC50 in the assay with MCF7 is less than 3.82; in the assay with A549 it was less than 3.82; in the assay on DU-145 it was 4.14; with HeLa it was 4.28.
Regarding `CCOC(=O)C1=Cc2ccccc2OC1(OCc1cc(-c2ccc(Cl)cc2)no1)C(F)(F)F` (stereo unspecified), the pIC50 in the assay with MCF7 is 4.74; in the assay with A549 it was 4.72; in the assay with DU-145 it was 4.74; with HeLa, 4.91.
For `Cc1ccc(-c2cc(COC3(C(F)(F)F)Oc4ccccc4C=C3C(=O)O)on2)cc1` (stereo unspecified), the pIC50 with MCF7 is 4.52; with A549, 4.29; in the assay on DU-145, 4.38; in the assay with HeLa it was 4.48.
On the same counts, the results for `O=C(O)C1=Cc2ccccc2OC1(OCc1cc(-c2ccc(F)cc2F)no1)C(F)(F)F` (stereo unspecified) are less than 3.82, less than 3.82, less than 3.82 and less than 3.82.
On the same counts, the results for `O=C(O)C1=Cc2ccccc2OC1(OCc1cc(-c2ccc(F)cc2)no1)C(F)(F)F` (stereo unspecified) are 4.19, less than 3.82, 3.77 and less than 3.82.
On the same counts, the results for `O=C(O)C1=Cc2ccccc2OC1(OCc1cc(-c2cccc(C(F)(F)F)c2)no1)C(F)(F)F` (stereo unspecified) are less than 3.82, less than 3.82, 3.81 and less than 3.82.
On to `COc1ccc(-c2cc(COC3(C(F)(F)F)Oc4ccccc4C=C3C(=O)O)on2)cc1` (stereo unspecified), for which the pIC50 in the assay with MCF7 was 4.45; with A549 it was 4.44; with DU-145, 4.38; in the assay on HeLa, less than 3.82.
On the same counts, the results for `O=C(O)C1=Cc2ccccc2OC1(OCc1cc(-c2ccc([N+](=O)[O-])cc2)no1)C(F)(F)F` (stereo unspecified) are less than 3.82, less than 3.82, 4.00 and less than 3.82.
On the same counts, the results for `O=c1[nH]cc(F)c(=O)[nH]1` [FLUOROURACIL] are 5.74, 5.72, 5.72 and 5.74.

By pIC50 is commonly meant the negative decadic logarithm of the IC50, by convention in mol/L.

The values above are taken from ChEMBL document CHEMBL3232960, “Synthesis of novel 1,2,3-triazole/isoxazole functionalized 2H-Chromene derivatives and their cytotoxic activity” (Bioorg Med Chem Lett, 2014).
